# Screening data from PubChem BioAssay.
# Only some compounds are listed: those with a hit (about 3.1% of all), similar ones and a draw of the others.
# rCAG RNA binder: binders of r(CAG) RNA repeats, primary screen, biochemical, fluorescence | r(CAG) RNA repeat, TO-PRO-1 dye displacement fluorescence | inhibition, % at 3 µM | 1.3% of 370,000 active | AID 651821, 2012;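 active = inhibition above the plate cutoff, the mean of all test compounds on that plate plus 3 SD, cut at about 35% in these data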;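 note: higher means more dye released from RNA so lower well fluorescence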
# ATG4B inhibitor: ATG4B protease inhibitors, primary screen, biochemical, fluorescence, uHTS. Cysteine protease ATG4B (Homo sapiens), Q9Y4P1. ATG4B cleavage of LC3-PLA2, NBD-HPC fluorescence, 1 h. inhibition, % at 8.33 µM. 0.51% of 340,000 active. AID 504462, 2011; in the data active = inhibition above about 40%
# UHRF1 MBD2 ctr: UHRF1 methylated DNA binding inhibitors, primary screen, counter-screen for MBD2 inhibitor project, biochemical, TR-FRET, human UHRF1, single concentration; 0.75% of 370,000 active; UHRF1 binding to methylated oligo; inhibition, % at 4.4 µM; in the data active = inhibition above about 21%;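 note: UHRF1 SRA domain binding a hemimethylated CpG hairpin DNA probe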
# Target sequence (Q96T88 whole entry, looked up, the tested form may be a part): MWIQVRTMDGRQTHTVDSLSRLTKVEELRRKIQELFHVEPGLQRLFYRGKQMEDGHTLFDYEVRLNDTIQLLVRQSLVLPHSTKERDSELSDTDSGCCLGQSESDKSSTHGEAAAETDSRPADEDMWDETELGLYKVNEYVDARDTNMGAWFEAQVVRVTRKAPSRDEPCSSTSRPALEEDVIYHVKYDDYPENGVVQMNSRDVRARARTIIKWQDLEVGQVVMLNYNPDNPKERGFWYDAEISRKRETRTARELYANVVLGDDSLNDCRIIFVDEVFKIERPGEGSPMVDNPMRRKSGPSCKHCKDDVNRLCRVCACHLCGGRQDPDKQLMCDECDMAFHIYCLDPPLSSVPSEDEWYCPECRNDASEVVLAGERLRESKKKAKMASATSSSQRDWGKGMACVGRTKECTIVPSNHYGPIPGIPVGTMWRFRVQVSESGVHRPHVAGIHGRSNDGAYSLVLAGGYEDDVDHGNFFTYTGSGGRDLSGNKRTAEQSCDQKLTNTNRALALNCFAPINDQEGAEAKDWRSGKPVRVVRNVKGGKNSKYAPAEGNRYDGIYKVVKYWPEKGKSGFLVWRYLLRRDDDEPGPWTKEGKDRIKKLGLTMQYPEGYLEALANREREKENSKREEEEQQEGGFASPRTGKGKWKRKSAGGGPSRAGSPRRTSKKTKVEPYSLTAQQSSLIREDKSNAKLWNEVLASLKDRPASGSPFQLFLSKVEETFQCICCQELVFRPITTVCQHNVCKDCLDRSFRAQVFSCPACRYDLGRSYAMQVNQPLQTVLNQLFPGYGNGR
# CSN deneddyl inh: inhibitors of CSN-mediated cullin deneddylation, primary screen, biochemical, fluorescence polarization, uHTS; COP9 signalosome complex subunit 5 (Homo sapiens), Q92905; Purified CSN, SCF-Nedd8-OG deneddylation; inhibition, % at 12.5 µM; 0.38% of 360,000 active; AID 651999, 2013;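 active = pattern-corrected inhibition above about 35%, with an unprinted fluorescence ratio check between 0.5 and 1.5, limit read from the data, passing the limit was not always enough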
#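 Test system: Human Csn5 produced in HEK293T cells | Compound: 12.5 µM single point | Times: 90 min, room temperature | Signal: Fluorescence polarization readout | Read-out basis: % inhibition of substrate cleavage by Csn5 | Controls: no-enzyme wells high, enzyme-with-substrate wells low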
# LEDGF integ inh: blockers of LEDGF/p75-dependent integrase strand transfer – biochemical, TR-FRET, high throughput, primary screen; HIV-1 integrase (with human LEDGF/p75); TR-FRET IN-LEDGF/p75 DNA integration, Eu/Cy5; inhibition, % at 3.7 µM; 0.64% of 370,000 active;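 active = inhibition above the screen-wide mean plus 3 SD, cut at about 13% in these data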;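 note: signal is the Cy5 over europium emission ratio at 671 and 618 nm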
# MBD2 inh: inhibitors of MBD2 binding to methylated DNA, primary screen, biochemical, TR-FRET, DNA-binding domain, human. Methyl-CpG-binding domain protein 2 (Homo sapiens), Q9UBB5. 0.31% of 370,000 active. inhibition, % at 4.4 µM. MBD2 binding to methylated oligonucleotide. AID 686964, 2013; in the data active = inhibition above about 13%
# PLA2 ctr: PLA2 enzyme inhibition, counter-screen for ATG4B inhibitor project, biochemical, single concentration, uHTS hits. shares compounds with ATG4B inhibitor. purified PLA2, NBD-C6-HPC fluorescence, 45 min. inhibition, % at 8.33 µM. 66% of 1,600 active; in the data active = inhibition above about 50%
# Hits are given with their value; i = inactive; nt = no result shown.
SMILES,rCAG RNA binder,ATG4B inhibitor,UHRF1 MBD2 ctr,CSN deneddyl inh,LEDGF integ inh,MBD2 inh,PLA2 ctr
N#Cc1cnn(-c2nc(SCc3ccccc3)nc3sc4c(c23)CCCC4)c1N,i,43,i,i,i,i,59
CCN(C(=O)C1CCCN(c2nnc(-n3cccc3)s2)C1)c1ccccc1C (stereo unspecified),i,nt,i,nt,i,i,nt
Cc1ccc(NC(=O)[C@@H]2CCCN2S(=O)(=O)c2cccc3cccnc23)c(C)c1,nt,nt,i,nt,i,i,nt
CC(=O)c1cc(-c2ccccc2)n(CC(=O)NCc2ccccc2)c1C,i,nt,i,nt,i,i,nt
C/C(Cn1cnc([N+](=O)[O-])n1)=N\NC(=O)c1ccccc1O,i,i,i,i,i,i,nt
Cc1c(Cl)cccc1NC(=S)NCCc1ccc(F)cc1,i,71,i,i,i,i,77
CCOc1ncccc1C(=O)Nc1ccc(S(=O)(=O)Nc2nccs2)cc1,i,i,i,i,i,i,nt
CCN(CC)C(=O)CC[C@@H]1CC[C@]2(CCCN(Cc3nccs3)C2)O1,i,nt,i,nt,i,i,nt
C[C@@H]1ON(C)[C@H]2C[C@H]3c4[nH]c5c(-c6ccccc6)cccc5c4CCN3C[C@@H]12,i,nt,i,nt,i,i,nt
Cc1ccc(S(=O)(=O)/C(C#N)=C/c2c(N3CCN(C)CC3)nc3c(C)cccn3c2=O)cc1,i,50,i,i,i,i,59
O=C(Nc1ccc2nc(-c3cccs3)c(-c3cccs3)nc2c1)NC1CC1,i,72,i,i,i,i,81
COc1ccc(C(C)c2cn(C)c3ccccc23)cc1 (stereo unspecified),i,nt,i,nt,i,i,nt
NC(=O)c1ccc(Oc2ccc3c(c2)CCC3)c([N+](=O)[O-])c1,i,80,i,i,i,i,85
Oc1ccc(CNc2cccnc2)c2cccnc12,nt,nt,i,nt,i,i,nt
O=C(c1ccc(COc2ccccc2Br)cc1)N1CCCCCC1,i,44,i,i,i,i,55
COc1ccccc1CNC(=O)NCCCN1CCN(c2ccc(F)cc2)CC1,i,nt,i,nt,i,i,nt
CCC/C(C)=N/NC(=O)c1ccccc1O,i,i,i,i,i,i,nt
COC(=O)C(Cc1ccc(OC(=O)c2ccccc2Cl)cc1)N1Cc2ccccc2C1=O (stereo unspecified),i,83,i,i,i,i,86
Cc1cc(C)cc(NC(=O)Nc2cc(-c3ccccc3)nn2C)c1,i,i,i,i,i,i,nt
O=c1cc(-c2ccccc2Cl)oc2c(NS(=O)(=O)c3ccccc3C(F)(F)F)ccc(O)c12,i,42,i,i,i,i,53
O=C(Nc1nc(-c2ccccc2)cs1)NC1CCCCC1,i,58,i,i,i,i,66
CCCCOc1ccc(-c2cc(C(=O)NNC(=S)NCC)c3ccccc3n2)cc1,nt,47,nt,i,nt,nt,58
O=C(NCc1ccccn1)c1ccc(-c2ccccc2)cc1,i,i,i,i,i,i,nt
Cc1ccc(-c2[nH]nc(N)c2N=Nc2ccccc2C)cc1,i,i,i,i,i,i,nt
O=C(c1nn(Cc2ccccc2)c(=O)c2ccccc12)N1CCN(C/C=C/c2ccccc2)CC1,i,49,i,i,i,i,55
SMILES,rCAG RNA binder,ATG4B inhibitor,UHRF1 MBD2 ctr,CSN deneddyl inh,LEDGF integ inh,MBD2 inh,PLA2 ctr
O=C(O)c1ccc(S(=O)(=O)N(Cc2ccccc2)Cc2ccccc2)cc1,i,i,i,i,i,i,nt
CCCC1=NN2C(=N)/C(=C\c3cc(C)n(-c4cc(C)cc(C)c4)c3C)C(=O)N=C2S1,i,58,i,i,i,i,55
COc1ccc(C(=O)c2cnc3ccccc3c2-c2ccccc2)cc1,i,72,i,i,i,i,83
C[C@@H]1ON(C)[C@H]2C[C@H]3c4[nH]c5c(-c6ccccc6F)cccc5c4CCN3C[C@@H]12,i,nt,i,nt,i,i,nt
NC(=O)c1ccc(Oc2ccc(Cl)cc2)c([N+](=O)[O-])c1,i,59,i,i,i,i,58
CCn1c(SCC(=O)Nc2oc(-c3ccccc3)c(-c3ccccc3)c2C#N)nnc1-c1ccco1,i,61,i,i,i,i,68
COc1ccc(S(=O)(=O)Nc2cc3c(C(C)=O)c(C)oc3c3ccccc23)cc1,i,i,i,i,i,i,nt
CCC(CO)Oc1cc(NC(=O)c2ccc(F)cc2)c2ncn(C(C)C)c2c1 (stereo unspecified),i,i,i,i,i,i,nt
Cc1c(Cl)cccc1NC(=S)NCCc1ccc(Cl)cc1,i,86,i,i,i,i,89
COC(=O)[C@]12C[C@H](CC(=O)NCC34CC5CC(CC(C5)C3)C4)C(=O)N(Cc3ccco3)C1=C[C@H](C(C)(C)C)O[C@@H]2C,i,nt,i,nt,i,i,nt
COC(=O)[C@]12C[C@H](CC(=O)N3CCCCC3)C(=O)N(CCc3ccc(OC)c(OC)c3)C1=C[C@H](C1CCCC1)O[C@@H]2C,i,nt,i,nt,i,i,nt
CC1CN=C(c2cccn2Cc2ccc(F)cc2Cl)O1 (stereo unspecified),i,43,i,i,i,i,53
Cc1nn(-c2ccccc2)c2sc(C(=O)O)cc12,i,i,i,i,i,i,nt
O=C(NCc1ccc(Cl)cc1Cl)C1CCN(S(=O)(=O)c2ccc3c(c2)OCCCO3)CC1,i,42,i,i,i,i,55
CN(C)C(CNC(=O)c1ccc(NC(=O)CC#N)cc1)c1ccccc1 (stereo unspecified),i,47,i,i,i,i,56
CC1CCN(c2ccc(C(=O)O)cc2NS(=O)(=O)c2ccccc2)CC1,i,nt,i,nt,i,i,nt
CN(CCC#N)C(=O)COC(=O)/C=C/c1cccs1,i,i,i,i,i,i,nt
Cc1c(Cl)c([N+](=O)[O-])nn1CCCC(=O)Nc1ccc(Cl)cc1Cl,i,67,i,i,i,i,54
O=C1c2c(O)cccc2C(C2OC(CO)[C@@H](O)[C@H](O)[C@H]2O)c2cc(CO)cc(O)c21 (stereo partly specified),i,i,i,i,i,i,nt
CCOc1ccc(OCC)c(NC(=O)CN2CCC(NC(=O)c3cccc(F)c3)CC2)c1,i,79,i,i,i,i,76
Cc1c(Cl)cccc1NC(=S)N1CCCN(Cc2ccccc2F)C1,i,64,i,i,i,i,56
O=C(NNc1cc(C(F)(F)F)nc2ccccc12)Nc1cccc(Cl)c1,i,85,i,i,i,i,85
O=c1cc(-c2ccccc2Cl)oc2c(NS(=O)(=O)c3ccccc3OC(F)(F)F)ccc(O)c12,i,43,i,nt,i,i,78
